# Screening data (PubChem)
# Shown are actives, neighbours in structure and some others; about 4.1% of the full set was active somewhere.
# AHR activator: human AHR activation; P35869; AHR-responsive luciferase reporter cells, luminescence; activation, % at 5 µM; hit rate 2.5% among 320,000; AID 2796; in the data active = activation above about 47%;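 also: 0% = vehicle wells and 100% = reference agonist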
# Target sequence (P35869 whole entry, looked up): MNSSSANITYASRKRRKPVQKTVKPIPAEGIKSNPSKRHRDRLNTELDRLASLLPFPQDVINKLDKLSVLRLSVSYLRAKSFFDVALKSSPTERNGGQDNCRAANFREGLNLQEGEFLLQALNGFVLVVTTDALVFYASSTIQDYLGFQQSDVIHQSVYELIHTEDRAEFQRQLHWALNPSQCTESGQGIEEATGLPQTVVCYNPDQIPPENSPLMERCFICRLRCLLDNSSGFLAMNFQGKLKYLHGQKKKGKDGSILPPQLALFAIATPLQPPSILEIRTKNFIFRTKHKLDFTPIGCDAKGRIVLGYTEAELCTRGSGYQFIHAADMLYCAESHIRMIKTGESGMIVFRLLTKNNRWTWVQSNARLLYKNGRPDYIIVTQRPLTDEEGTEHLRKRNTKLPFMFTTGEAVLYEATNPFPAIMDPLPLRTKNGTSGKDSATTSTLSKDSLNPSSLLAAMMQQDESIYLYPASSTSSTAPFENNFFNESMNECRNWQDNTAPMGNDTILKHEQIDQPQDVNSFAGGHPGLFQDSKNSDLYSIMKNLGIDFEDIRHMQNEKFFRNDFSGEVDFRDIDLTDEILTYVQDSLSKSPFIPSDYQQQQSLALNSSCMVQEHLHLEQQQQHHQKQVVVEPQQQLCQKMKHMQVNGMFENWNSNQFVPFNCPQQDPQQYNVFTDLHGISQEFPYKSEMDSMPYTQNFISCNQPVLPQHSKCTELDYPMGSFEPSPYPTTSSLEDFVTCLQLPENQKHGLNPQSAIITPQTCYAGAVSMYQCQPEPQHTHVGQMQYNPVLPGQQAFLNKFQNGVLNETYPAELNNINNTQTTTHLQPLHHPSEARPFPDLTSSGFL
# SMARCA2 activ: increases SMARCA2 function in MMTV reporter cells. MG213 cells, MMTV-luciferase reporter, dexamethasone, overnight. activation, % at 9.1 µM. hit rate 1% among 370,000; in the data active = activation above about 7.8%;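 also: 0% = vehicle wells and 100% = reference activator wells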
# TbMetRS inhib: Trypanosoma brucei MetRS inhibition. purified T. brucei MetRS, ATP depletion, Kinase-Glo luminescence. inhibition, % at 11.9 µM. hit rate 0.4% among 360,000. AID 624268;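 active = inhibition above a per-plate cutoff of the control wells' mean inhibition plus 3 SD, cut at about 5.5% in these data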;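 also: 0% = DMSO wells median and 100% = median of wells with control inhibitor compound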
#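 Dosing: 11.9 µM compound single dose, 0.9% DMSO; Assay system: purified T. brucei MetRS enzyme; Measured by: Kinase-Glo luciferase luminescence reporting remaining unconsumed ATP; Schedule: 15 min plus 2 h at 25 °C.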
# Efflux pump inh: blocks antifungal efflux pumps in multiplex yeast assay. S. cerevisiae Candida pump triplex, Nile Red efflux. inhibition, % at 10 µM. hit rate 0.44% among 330,000. AID 485275;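 active = plate passing quality check with inhibition over a set limit, or well fluorescence over plate mean plus 4 SD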;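 also: Nile Red retained in pooled yeast measured as flow cytometry median fluorescence; 0% = buffer negative control and 100% = Enniatin B positive control; higher means more Nile Red kept so more efflux inhibition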
# H9c2 TAG inh: reduces triacylglycerol accumulation in H9c2 cells. Nile Red lipid (TAG) fluorescence; cells loaded with 200 µM oleic acid. inhibition, % at 12.5 µM. hit rate 0.66% among 230,000. AID 651582;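 active = pattern-corrected inhibition of lipid staining of at least 50% with the nuclear-stain viability signal not falling by more than 50%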;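 also: 0% = DMSO wells and 100% = triacsin C control wells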
# Yeast cmpd fluor: flagged as fluorescent in efflux inhibitor counter-screen; hit rate 4% among 1,700; fluorescence ratio to DMSO, % at 10 µM; S. cerevisiae AD/pABC3, compound fluorescence, flow cytometry; shares compounds with Efflux pump inh;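 active = fluorescence ratio to DMSO above its plate's cutoff, the plate mean ratio plus 5 SD, cut at about 210% in these data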;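 also: unstained yeast with no Nile Red so the signal is compound autofluorescence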
# Mdr1 pump inh: inhibitors of Candida albicans Mdr1 efflux pump. shares compounds with Efflux pump inh. S. cerevisiae AD/CaMDR1, Nile Red efflux, flow cytometry. inhibition, % at 10 µM. hit rate 1% among 1,700; in the data active = inhibition above about 26%;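 also: 0% = DMSO vehicle and 100% = reference inhibitor; higher means more Nile Red retained so more efflux inhibition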
# Cdr2 pump inh: inhibitors of Candida albicans Cdr2 efflux pump; hit rate 4% among 1,700; Nile Red retention ratio vs DMSO, % at 10 µM; shares compounds with Efflux pump inh; AID 588520; S. cerevisiae AD/CaCDR2, Nile Red retention, flow cytometry; in the data active = Nile Red retention ratio vs DMSO above about 190%;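 also: higher ratio means more blocking of Cdr2 efflux of the dye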
# Cdr1 pump inh: blocks the Candida albicans Cdr1 efflux pump in yeast | S. cerevisiae AD/CaCDR1, Nile Red efflux, flow cytometry | inhibition, % at 10 µM | hit rate 1% among 1,700 | shares compounds with Efflux pump inh;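 active = inhibition above the screen-wide mean plus twice its standard deviation, cut at about 32% in these data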
# The depositor's hits bear a star; · = no result given.
SMILES,AHR activator,SMARCA2 activ,TbMetRS inhib,Efflux pump inh,H9c2 TAG inh,Yeast cmpd fluor,Mdr1 pump inh,Cdr2 pump inh,Cdr1 pump inh
CC(C(=O)Nc1ccccc1C(=O)N1CCOCC1)N(c1ccc(Cl)cc1)S(C)(=O)=O (stereo unspecified),0.1,0.3,-1.6,0.7*,-0.6,103.0,-0.2,91.4,0.0
COC(=O)Cn1c(CN2CCOCC2)nc2c1c(=O)[nH]c(=O)n2C,2.4,-0.8,-1.0,1.2*,-7.0,108.3,0.0,103.6,0.1
Cc1ccc(CNc2ccc(N3CCOCC3)cc2)cc1,13.9,-2.1,0.1,-0.1,·,·,·,·,·
Cc1cc(N2CCN(C(=O)OC(C)(C)C)C[C@H]2C)ccc1N1CCN(Cc2ccccc2)[C@@H](C)C1,·,-5.6,·,·,·,·,·,·,·
COc1ccccc1NC(=O)c1c([N+](=O)[O-])c(C(C)(C)C)nn1C,7.3,-2.7,-0.1,0.0,-6.0,·,·,·,·
N#C[C@H](N)[C@H]1O[C@@H](n2ccc(=O)[nH]c2=O)[C@H](O)[C@@H]1O,·,-5.6,·,·,·,·,·,·,·
C/C(=N\NC(=O)c1cccc(Cl)c1)C1C(=O)c2ccccc2C1=O,22.3,-1.3,-0.6,12.7*,0.8,92.1,-0.1,101.5,0.0
CCC(=O)Nc1nc2c(OC)ccc(C)c2s1,33.8,-0.2,-0.7,-0.1,6.2,·,·,·,·
Fc1ccc(C2=CC(c3ccco3)n3ncnc3N2)cc1 (stereo unspecified),15.0,·,-0.2,-0.3,·,·,·,·,·
O=C(Nc1ccccc1Cl)c1cc(S(=O)(=O)N2CCCCC2)ccc1N1CCOCC1,1.6,-0.1,-0.6,1.2*,-0.5,97.8,0.1,104.2,0.1
CCCCc1nnc(NC(=O)COc2ccc3c(C)cc(=O)oc3c2)s1,-2.4,0.9,·,-0.1,·,99.8,-0.1,99.7,-0.1
CCC(=O)N(Cc1ccccc1)c1ccccc1C(=O)Nc1cc(OC)ccc1OC,·,0.3,·,·,·,·,·,·,·
CCOC(=O)C(NC(=O)c1cccc(Cl)c1)(Nc1nnc(C)s1)C(F)(F)F (stereo unspecified),4.0,0.0,-0.6,9.7*,·,105.7,0.5,108.1,0.3
COC(=O)c1ccc(CN2CCC(n3nccc3NC(=O)C3CC3)CC2)cc1,0.9,1.7,-0.3,0.0,9.9,·,·,·,·
COCCn1c(-c2ccccc2)nc2ccccc21,5.1,0.3,0.3,0.6,·,·,·,·,·
CC(C)C[C@@H]1COc2cc(N3CCSCC3)ccc2S(=O)(=O)N1C,·,-1.3,·,·,·,·,·,·,·
O=C(CCc1ccccc1)N[C@H]1[C@H](OC(=O)c2ccco2)CCC[C@@]12C(=O)N(Cc1ccccc1)c1ccccc12,·,-0.9,·,·,·,·,·,·,·
CCCCCC[C@@H](CCCc1ccccc1OC)CN(CCCC)S(C)(=O)=O,·,2.4,·,·,·,·,·,·,·
Cc1c(C(=O)N/N=C/c2c(O)ccc3ccccc23)nnn1-c1nonc1N,6.7,-0.9,-0.6,1.0*,·,87.6,-0.4,94.0,0.0
O=C1/C(=C/c2ccc(O)c(O)c2)Oc2cc(O)ccc21,0.0,4.7,1.6,2.4*,·,103.1,0.1,153.2,0.3
CCOC(=O)Cn1nnnc1CN(Cc1cccs1)Cc1cc2cc(C)ccc2[nH]c1=O,1.2,-1.9,4.2,0.2,·,·,·,·,·
O=C(COC(=O)c1cc(Cl)cc(Cl)c1)NCCN1C(=O)CSC1=O,1.4,4.0,0.0,-0.1,10.0,104.7,-0.2,99.6,0.0
O=C(NC1CCCC1)C(c1ccncc1)N(C(=O)c1ccco1)c1ccccc1 (stereo unspecified),0.2,-1.9,-0.5,0.6*,·,97.8,-0.2,108.3,0.1
COC(=O)C1CN(Cc2ccc(C)cc2)CCS(=O)(=O)N1Cc1cn(Cc2ccc(C)cc2)nn1 (stereo unspecified),·,-6.5,·,·,·,·,·,·,·
CCOC(=O)N1CCN(C(=O)C[C@H]2C[C@@]3(C(=O)OC)C(=C[C@H](C(C)(C)C)O[C@@H]3C)N(Cc3cccc4ccccc34)C2=O)CC1,·,-5.7,·,·,·,·,·,·,·
SMILES,AHR activator,SMARCA2 activ,TbMetRS inhib,Efflux pump inh,H9c2 TAG inh,Yeast cmpd fluor,Mdr1 pump inh,Cdr2 pump inh,Cdr1 pump inh
O=C(c1ccoc1)N1CCC2(CC1)Oc1ccc(F)cc1C(=O)C21CC(c2ccccc2)=NO1 (stereo unspecified),-1.1,-1.3,-0.2,67.1*,27.5,92.1,95.2*,116.5,43.3*
CSc1ccccc1OC1CCN(Cc2ccccc2)CC1,5.8,-2.1,-0.6,5.8*,·,101.7,-0.2,100.7,0.0
COc1cc(N2CCCC2)c(OC)cc1/C=C1/NC(=S)NC1=O,65.8*,-1.9,0.5,0.5*,·,288.7*,0.0,120.4,0.0
CCCSc1cc(N2CCN(C)CC2)nc(-c2ccc(OC)cc2)n1,6.9,-1.4,0.2,0.7,14.8,82.2,-0.1,89.0,-0.1
COc1ccc(C(=O)N=c2sccn2C)cc1,39.5,3.4,0.4,0.2,2.5,·,·,·,·
CC1(c2nnnn2C2CCCCC2)CSCC(=O)N1CCc1ccc(O)cc1 (stereo unspecified),·,1.1,·,·,·,·,·,·,·
Cc1c2cc[n+](CCN3CCCCC3)cc2c(C)c2c1[nH]c1ccc(O)cc12,·,·,-0.3,·,4.0,106.7,-0.3,93.0,-0.2
C=CCn1c(C)c(/C=C/c2cc[n+](C)cc2)c2ccccc21,25.3,-3.8,0.3,1.4*,·,683.6*,2.6,133.2,2.4
Cc1cccc(C(=O)Nc2nc3ncccn3c2-c2ccc(C(F)(F)F)cc2)c1,·,-1.8,·,·,·,·,·,·,·
O=C(CCc1ccccc1)N[C@H]1C(=O)CCC[C@]12C(=O)N(Cc1ccccc1)c1ccccc12,·,0.2,·,·,·,·,·,·,·
O=C(Cn1cnc2ccccc21)Nc1ccc(C(=O)O)cc1,0.7,-0.3,-0.4,0.0,·,·,·,·,·
Cc1n(CC(=O)c2ccc(F)cc2)c2ccccc2[n+]1C,26.5,-2.6,-1.5,1.3,·,·,·,·,·
O=C(N/N=C/c1oc(O)c2ccccc12)c1ccccc1O,10.7,1.2,-0.4,0.0,·,·,·,·,·
COc1ccc([C@H]2CC(=O)C=C(c3cccc(Cl)c3)C2)cc1,2.1,0.8,0.4,-0.1,-22.1,·,·,·,·
CN(CCO)C1CN(Cc2cn(Cc3ccccc3F)nn2)S(=O)(=O)C1 (stereo unspecified),·,0.3,·,·,·,·,·,·,·
Cc1cc(N/N=C/c2ccncc2)nc2ccccc12,·,-1.3,-0.3,·,-0.6,·,·,·,·
Nc1nc2ccc(C(=O)Nc3ccc(N4CCOCC4)cc3)cc2s1,6.7,2.3,0.2,-0.1,12.6,·,·,·,·
